This experiment concerns Enterococcus faecium. As to the kind of experiment: Inhibition of Enterococcus faecium C238 growth in presence of kanamycin A. In kind it is functional, organism-based. In a few lines: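 Two-dimensional checkerboard MIC assay per NCCLS, in duplicate, in brain heart infusion medium. Test compound in 2-fold dilutions from 8 to 512 µg/mL against kanamycin A at 100-600 µg/mL. Grown at 37 °C for 16 h; growth read at OD625, averaged, normalized to sterility controls and expressed as percent of positive growth controls.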

In ChEMBL document CHEMBL1146024, “Synthesis and structure-activity relationships of truncated bisubstrate inhibitors of aminoglycoside 6'-N-acetyltransferases” (J Med Chem, 2006) one finds Activity data, which are given here for two compounds.

Molecules are shown by their SMILES. Activity calls are given as the source filed them. The rule behind the calls is not given here.

For `CC(=O)CC(=O)OCC(C)(C)[C@@H](O)C(=O)NCCC(=O)NCCSCC(=O)NC[C@H]1O[C@H](O[C@H]2[C@H](O)[C@@H](O)[C@H](N)C[C@@H]2N)[C@H](N)[C@@H](O)[C@@H]1O`, the result was Active.

`CC(C)(COC(=O)CC(=O)O)[C@@H](O)C(=O)NCCC(=O)NCCSCC(=O)NC[C@H]1O[C@H](O[C@H]2[C@H](O)[C@@H](O)[C@H](N)C[C@@H]2N)[C@H](N)[C@@H](O)[C@@H]1O`: the outcome was inactive.
